Screening data (PubChem)
Only some compounds are listed: those with a hit (about 1.4% of all), similar ones and a draw of the others.
A3G deaminase – APOBEC3G DNA deaminase inhibitors, primary screen, biochemical, fluorescence, single-stranded DNA substrate, uHTS; recombinant A3G, ssDNA deamination FAM/TAMRA fluorescence; DNA dC->dU-editing enzyme APOBEC-3G (Homo sapiens), Q9HC16; actives 0.28% (n = 330,000); inhibition, % at 20 µM;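 active = inhibition of at least 40% at 20 µM, with no more than 30% in the related APOBEC3A deaminase screen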
HKDC1 inhibitor – HKDC1 hexokinase inhibitors, primary screen, biochemical, fluorescence, uHTS. recombinant HKDC1, G6PDH/diaphorase resazurin coupled fluorescence. inhibition, % at 20 µM. actives 0.16% (n = 340,000). AID 493160, 2011;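 active = inhibition above about 35% when tested at 20 µM, limit read from the data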
Target sequence (Q2TB90 whole entry, looked up): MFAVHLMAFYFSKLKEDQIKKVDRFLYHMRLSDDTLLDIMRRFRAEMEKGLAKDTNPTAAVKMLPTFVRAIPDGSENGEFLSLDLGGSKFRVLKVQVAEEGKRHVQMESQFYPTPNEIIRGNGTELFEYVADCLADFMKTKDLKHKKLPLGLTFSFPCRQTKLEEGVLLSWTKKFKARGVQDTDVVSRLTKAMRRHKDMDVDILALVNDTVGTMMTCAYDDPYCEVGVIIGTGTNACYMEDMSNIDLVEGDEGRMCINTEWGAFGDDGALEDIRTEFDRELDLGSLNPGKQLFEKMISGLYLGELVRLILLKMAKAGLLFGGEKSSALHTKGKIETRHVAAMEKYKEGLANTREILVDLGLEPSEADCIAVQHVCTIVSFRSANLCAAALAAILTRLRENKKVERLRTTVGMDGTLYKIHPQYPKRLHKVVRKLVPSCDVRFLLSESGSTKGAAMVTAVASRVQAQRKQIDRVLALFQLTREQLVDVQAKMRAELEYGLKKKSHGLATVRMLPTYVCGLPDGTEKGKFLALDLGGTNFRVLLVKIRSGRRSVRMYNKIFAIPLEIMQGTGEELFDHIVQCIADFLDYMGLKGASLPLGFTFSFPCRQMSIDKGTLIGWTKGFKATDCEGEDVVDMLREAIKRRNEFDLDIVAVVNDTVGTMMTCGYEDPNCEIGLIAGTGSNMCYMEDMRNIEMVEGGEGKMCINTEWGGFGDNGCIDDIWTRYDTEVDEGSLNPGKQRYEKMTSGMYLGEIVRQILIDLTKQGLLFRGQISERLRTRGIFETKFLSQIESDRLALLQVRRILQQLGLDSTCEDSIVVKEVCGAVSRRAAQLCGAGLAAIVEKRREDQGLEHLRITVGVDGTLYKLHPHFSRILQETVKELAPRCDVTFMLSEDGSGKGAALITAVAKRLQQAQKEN
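Material – in-house recombinant HK5 (HKDC1) enzyme · Quantity – HKDC1 at 5 µg/mL · Buffer or medium – pH 8.0 Tris buffer with 10 mM MgCl2 · Reagent – glucose with 1 mM ATP · Dosing – single 20 µM dose · Times – reaction time 90 min, room temperature, protected from light · Technique – resorufin fluorescence at 613 nm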
A3A deaminase – APOBEC3A ssDNA deaminase inhibitors, primary screen, selectivity assay for APOBEC3G inhibitor project, biochemical, FAM/TAMRA oligo cleavage fluorescence. inhibition, % at 20 µM. recombinant A3A, FAM/TAMRA ssDNA deamination fluorescence. DNA dC->dU-editing enzyme APOBEC-3A (Homo sapiens), P31941. AID 493011, 2011. actives 0.41% (n = 330,000);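 active = at least 40% inhibition at 20 µM here, with at most 30% in a related deaminase screen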
hiPSC survival – enhancers of single-cell hiPSC survival, primary screen, ATPlite luminescence; 100% = ROCK inhibitor wells, 0% = DMSO; survival enhancement, % at 20 µM; actives 0.044% (n = 360,000); AID 602274, 2012; in the data active = survival enhancement above about 18%;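 note: cells exposed to compounds for 16 hours before the ATP read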
PfG6PD inh – PfG6PD enzyme inhibitors, primary screen, biochemical, fluorescence intensity, uHTS; glucose-6-phosphate dehydrogenase-6-phosphogluconolactonase (Plasmodium falciparum 3D7); PfGluPho enzyme, NADPH resazurin-diaphorase fluorescence; inhibition, % at 20 µM; actives 0.78% (n = 350,000); AID 504690, 2011;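 active = inhibition reaching at least a set limit at 20 µM in the primary screen, cut at about 59% in these data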
PfGluPho conf – PfG6PD inhibitors, hit retest, confirmation, biochemical, fluorescence intensity, single concentration | inhibition, % at 20 µM | recombinant PfGluPho, NADPH-diaphorase-resazurin fluorescence | actives 34% (n = 2,400) | shares compounds with PfG6PD inh;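 active = inhibition of at least 50% at 20 µM in any single replicate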
Diaph ctr 10uM – diaphorase inhibitors and chemical oxidizers, confirmation, counter-screen for P. falciparum G6PD inhibitor project, biochemical, fluorescence intensity, 10 µM NADPH; diaphorase-coupled resazurin reduction, NADPH 10 uM; inhibition, % at 20 µM; actives 39% (n = 820); shares compounds with PfG6PD inh;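 active = average inhibition reaching 50% or more with the compound at 20 µM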;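 note: resorufin red fluorescence formed as diaphorase reduces resazurin using NADPH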
Diaphorase 30uM – diaphorase inhibitors and chemical oxidizers, confirmation, counter-screen for P. falciparum G6PD inhibitor project, biochemical, fluorescence intensity, 30 µM NADPH; Diaphorase/resazurin coupled assay, resorufin fluorescence; actives 29% (n = 820); inhibition, % at 20 µM; shares compounds with PfG6PD inh;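 active = inhibition averaging 50% or more, tested at 20 µM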
Each line names hits and unclear results; the compound was inactive in the other large screens (follow-up assays come after a bar, where shown).

OC(CC(O)c1ccccc1)c1ccccc1 (stereo not drawn)	none (no result: A3G deaminase, A3A deaminase)
Cc1[nH][nH]c(=O)c1/C=N/N1CCOCC1	none
CCOC(=O)C1(C)CCCN1C(=O)c1cncc(Br)c1 (stereo not drawn)	none (no result: A3G deaminase, HKDC1 inhibitor, A3A deaminase, PfG6PD inh)
CC(NC(=O)/C(C#N)=C/c1ccc([N+](=O)[O-])o1)c1ccccc1 (stereo not drawn)	PfG6PD inh 92.2 | PfGluPho conf 69.0 | Diaph ctr 10uM 64.1 | Diaphorase 30uM 66.2
CCOc1ccc(Cl)cc1-c1cc(C(=O)NCc2ccccc2OC)[nH]n1	none (no result: A3G deaminase, HKDC1 inhibitor, A3A deaminase, PfG6PD inh)
CCOc1ccccc1/C=N/NC(=O)c1ccc(Cn2cc([N+](=O)[O-])cn2)o1	PfG6PD inh 60.8 | PfGluPho conf inactive
Oc1ccccc1C(=S)N1CCN(c2cccc(Cl)c2)CC1	none
O=C(N/N=C/c1ccco1)c1cccc(NC(=O)c2ccccc2Cl)c1	none
CC(=O)OCCCNc1cc(Sc2nc3ccccc3s2)c2nonc2c1[N+](=O)[O-]	PfG6PD inh 99.4 | PfGluPho conf 63.2 | Diaph ctr 10uM inactive | Diaphorase 30uM inactive
Clc1ccc(-c2cn3cc(Cl)ccc3n2)cc1	PfG6PD inh 72 | PfGluPho conf inactive
Oc1cc(-n2cccn2)c(O)cc1-n1cccn1	PfG6PD inh 102.1 (no result: A3G deaminase, A3A deaminase) | PfGluPho conf 86.5 | Diaph ctr 10uM inactive | Diaphorase 30uM inactive
CN(C)c1ccc(C(=S)NCc2ccco2)cc1	PfG6PD inh 63 | PfGluPho conf inactive
COC(=O)C1=C(C)N(Cc2ccccc2)C(=NCc2ccccc2)N[C@H]1c1ccccc1	none
CCOCCCNC(=O)/C(C#N)=C/c1ccc([N+](=O)[O-])o1	hiPSC survival 28.7, PfG6PD inh 83.6 | PfGluPho conf 73.9 | Diaph ctr 10uM 62.7 | Diaphorase 30uM 70.6
Cc1ccc(S(=O)(=O)N2CCN(CCOc3cccc(C)c3)CC2)cc1	none
CCCc1cc(=O)[nH]c(SCC(=O)N2c3ccccc3NC(=O)C2(C)C)n1	none
COCCn1c(C)cc(C(=O)COC(=O)C2CC(=O)N(CCc3ccc(OC)c(OC)c3)C2)c1C (stereo not drawn)	none
CC(C)c1ccc(NC(=O)c2cccc(Br)c2)cc1	PfG6PD inh 68.4 | PfGluPho conf inactive
Cc1ccc(/C=C2\C(=N)N3N=C(CC(=O)N4CCCCC4)SC3=NC2=O)cc1	none
CC1CCCC(NC(=O)c2nn(C)c3c2CS(=O)(=O)c2ccccc2-3)C1C (stereo not drawn)	none
CCc1nnc(N/N=C/c2ccc(O)c(OC)c2)n1N	PfG6PD inh 71.7 | PfGluPho conf inactive
O=C(Nc1ccc2nc(-c3ccc(Br)o3)[nH]c2c1)c1cccs1	PfG6PD inh 86.4 | PfGluPho conf inactive
O=S(=O)(c1ccccc1)N1CCN=C1SCc1cccc(Cl)c1	PfG6PD inh 81.8 | PfGluPho conf inactive
Cc1cccc(NC(=O)c2sc3nc(-c4ccccc4)cn3c2C)n1	PfG6PD inh 61.0 | PfGluPho conf inactive
Cc1cccc(C)c1OCC(=O)Nc1ccc2c(c1)OCCO2	none
Cc1cc(Cn2nnnc2-c2ccncc2)cc(C)c1O	none
S=c1[nH]nc(C2CCCCC2)o1	none
COc1cc(OC)c(C2CC(=O)N3CN(C)CSC3=C2C#N)cc1OC (stereo not drawn)	PfG6PD inh 61.0 | PfGluPho conf inactive
COc1ccc(OC)c(/C=N/NC(=O)CCCC(=O)Nc2cccc(Br)c2)c1	PfG6PD inh 75.3 | PfGluPho conf inactive
COC(=O)c1ccccc1N/C=C1\CCc2c(c(C)nn2-c2ccccn2)C1=O	PfG6PD inh 74.2 | PfGluPho conf 63.9 | Diaph ctr 10uM inactive | Diaphorase 30uM inactive
FC(F)(F)c1cc(CO[C@@H]2CCCN[C@@H]2c2ccccc2)cc(C(F)(F)F)c1	PfG6PD inh 67 | PfGluPho conf inactive
Cn1c(=O)c2c([nH]c(=S)n2Cc2ccc(Cl)cc2)n(C)c1=O	PfG6PD inh 62 | PfGluPho conf inactive
C=C1C2(C(=O)Nc3ccc(SC(F)F)cc3)CCC(C2)C1(C)C (stereo not drawn)	none
COc1ccccc1C(=O)N(Cc1ccc(Cl)cc1)C1CCS(=O)(=O)C1 (stereo not drawn)	none
COc1ccccc1N1CCN(/N=C/c2cc(OC)c(O)c(OC)c2)CC1	PfG6PD inh 75.8 | PfGluPho conf inactive
C=CCOc1c(Br)cc(CNc2ccc(NC(=O)CCC)cc2)cc1OCC	none
O=S(=O)(c1ccccc1F)N1CCN(CC(O)c2ccccc2)CC1 (stereo not drawn)	none
COc1cc(/C=N/NC(=O)c2ccc3ccccc3c2)ccc1Oc1ccc([N+](=O)[O-])cn1	none
CC(O)(c1cccc(F)c1)c1nc(-c2cc(F)cc(F)c2)cs1 (stereo not drawn)	none (no result: A3G deaminase, HKDC1 inhibitor, A3A deaminase, PfG6PD inh)
CC(C)(C)C#CCn1c(/C=[N+](\[O-])C2CCCCC2)nc2ccccc21	none
Cc1ccc(N(C(=O)c2csnn2)C(C(=O)NC(C)(C)C)c2cccs2)cc1 (stereo not drawn)	none
N#CCC(=O)N/N=C/c1cc(Br)ccc1OCc1cccc2ccccc12	none
O=C1C=CC(=O)N1CCCCCCCCCCN1C(=O)C=CC1=O	PfG6PD inh 83.6 (no result: A3G deaminase, A3A deaminase) | PfGluPho conf 54.9 | Diaph ctr 10uM inactive | Diaphorase 30uM inactive
COc1ccc(-n2c(C)cc(C(=O)NC3CCCCC3)c2C)cc1	PfG6PD inh 70.6 | PfGluPho conf inactive
O=C(CCCC(=O)NN=Cc1ccccc1Cl)NN=Cc1ccccc1Cl	PfG6PD inh 85.8 (no result: A3G deaminase, A3A deaminase) | PfGluPho conf inactive
Cc1ccc(S(=O)(=O)N2CCN=C2SCc2ccccc2)cc1	PfG6PD inh 68.7 | PfGluPho conf inactive
CCCOc1ccc2oc(=O)c3c(c2c1)CCCN3C(=O)CN1CCc2ccccc2C1	PfG6PD inh 59.9 | PfGluPho conf inactive
